In ChEMBL document CHEMBL1137810, “Dammarane-type Saponins from Panax japonicus and their neurite outgrowth activity in SK-N-SH cells” (J Nat Prod, 2002):

Tests used:
[1] = system: SK-N-SH; test: Induction of neurite outgrowth in human SK-N-SH cells at 100 uM after 5 days relative to control; assay type: functional
Method in brief: (§1)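 SK-N-SH cells were plated at 4.7 × 10^4 cell/mL in gridded 60 mm dishes. Compound was added once at the start of culture, with 0.1% DMSO vehicle as control. After 5 days, 100-300 cells in four 650 × 430 µm areas were scored for the percentage bearing neurites longer than 50 µm, expressed as % of control. Values are mean ± sem of eight sights; Student's t-test, P < 0.05.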

[2] = system: SK-N-SH; test: Cytotoxicity against human SK-N-SH cells at 100 uM; assay type: cell-based
[3] = system: SK-N-SH; test: Induction of neurite outgrowth in human SK-N-SH cells at 10 uM after 5 days relative to control; assay type: functional; method in brief: as §1
[4] = system: SK-N-SH; test: Effect on neurite outgrowth activity in human SK-N-SH cells assessed as increase in number of vericosites at 100 uM after 5 days; assay type: functional
Method in brief: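 Human SK-N-SH cells plated at 4.7 × 10^4 cell/mL in gridded 60 mm dishes. Compound added once at culture start at 100 µM; vehicle 0.1% DMSO. Cells examined after 5 days in four areas (650 × 430 µm). Varicosity number counted per cell, 40 cells per value, mean ± sem. Compared with control by Student's t-test, P < 0.05.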

Row | SMILES | Activity [1] | also measured
1 | CC(C)(O)[C@@H]1CC[C@@](C)([C@H]2CC[C@]3(C)[C@@H]2[C@H](O)C[C@@H]2[C@@]4(C)CC[C@H](O)C(C)(C)[C@@H]4[C@@H](O[C@@H]4O[C@H](CO)[C@@H](O)[C@H](O)[C@H]4O)C[C@]23C)O1 | 91.4% | 
2 | CC(C)(O)[C@@H]1CC[C@@](C)([C@H]2CC[C@]3(C)[C@@H]2[C@H](O)C[C@@H]2[C@@]4(C)CC[C@H](O)C(C)(C)[C@@H]4[C@@H](O[C@@H]4O[C@H](CO[C@H]5O[C@H](CO)[C@@H](O)[C@H](O)[C@H]5O)[C@@H](O)[C@H](O)[C@H]4O[C@@H]4OC[C@@H](O)[C@H](O)[C@H]4O)C[C@]23C)O1 | 104.1% | 
3 | C[C@@H]1O[C@@H](O[C@H]2[C@H](O[C@H]3C[C@]4(C)[C@H](C[C@@H](O)[C@@H]5[C@@H]([C@]6(C)CC[C@@H](C(C)(C)O)O6)CC[C@]54C)[C@@]4(C)CC[C@H](O)C(C)(C)[C@H]34)O[C@H](CO)[C@@H](O)[C@@H]2O)[C@H](O)[C@H](O)[C@H]1O |  | Activity [2]: Toxic; Activity [3]: 103%
4 | CC(C)=CCC[C@](C)(O[C@@H]1O[C@H](CO)[C@@H](O)[C@H](O)[C@H]1O)[C@H]1CC[C@]2(C)[C@@H]1[C@H](O)C[C@@H]1[C@@]3(C)CC[C@H](O)C(C)(C)[C@@H]3[C@@H](O[C@@H]3O[C@H](CO)[C@@H](O)[C@H](O)[C@H]3O[C@@H]3O[C@H](CO)[C@@H](O)[C@H](O)[C@H]3O)C[C@]12C | 96.6% | 
5 | CC(=O)OC[C@H]1O[C@@H](O[C@H]2C[C@]3(C)[C@H](C[C@@H](O)[C@@H]4[C@@H]([C@]5(C)CC[C@@H](C(C)(C)O)O5)CC[C@]43C)[C@@]3(C)CC[C@H](O)C(C)(C)[C@H]23)[C@H](O[C@@H]2OC[C@@H](O)[C@H](O)[C@H]2O)[C@@H](O)[C@@H]1O [GINSENOSIDE R2] | 97% | 
6 | CC(C)=CCC[C@](C)(O[C@@H]1O[C@H](CO[C@@H]2O[C@H](CO)[C@@H](O)[C@H](O)[C@H]2O)[C@@H](O)[C@H](O)[C@H]1O)[C@H]1CC[C@]2(C)[C@@H]1[C@H](O)C[C@@H]1[C@@]3(C)CC[C@H](O[C@@H]4O[C@H](CO)[C@@H](O)[C@H](O)[C@H]4O[C@@H]4O[C@H](CO)[C@@H](O)[C@H](O)[C@H]4O)C(C)(C)[C@@H]3CC[C@]12C [GINSENOSIDE RB1] | 178% | Activity [4]: 0.93
7 | CC(C)=CCC[C@](C)(O[C@@H]1O[C@H](CO[C@@H]2OC[C@@H](O)[C@H](O)[C@H]2O)[C@@H](O)[C@H](O)[C@H]1O)[C@H]1CC[C@]2(C)[C@@H]1[C@H](O)C[C@@H]1[C@@]3(C)CC[C@H](O[C@@H]4O[C@H](CO)[C@@H](O)[C@H](O)[C@H]4O[C@@H]4O[C@H](CO)[C@@H](O)[C@H](O)[C@H]4O)C(C)(C)[C@@H]3CC[C@]12C [GINSENOSIDE RB3] | 228% | Activity [4]: 0.8
8 | CC(C)=CCC[C@](C)(O[C@@H]1O[C@H](CO)[C@@H](O)[C@H](O)[C@H]1O)[C@H]1CC[C@]2(C)[C@@H]1[C@H](O)C[C@@H]1[C@@]3(C)CC[C@H](O)C(C)(C)[C@@H]3[C@@H](O[C@@H]3O[C@H](CO)[C@@H](O)[C@H](O)[C@H]3O[C@@H]3O[C@@H](C)[C@H](O)[C@@H](O)[C@H]3O)C[C@]12C [GINSENOSIDE RE] | 83.5% | 
9 | CC(C)=CCC[C@](C)(O[C@@H]1O[C@H](CO)[C@@H](O)[C@H](O)[C@H]1O)[C@H]1CC[C@]2(C)[C@@H]1[C@H](O)C[C@@H]1[C@@]3(C)CC[C@H](O)C(C)(C)[C@@H]3[C@@H](O[C@@H]3O[C@H](CO)[C@@H](O)[C@H](O)[C@H]3O)C[C@]12C [GINSENOSIDE RG1] | 107.3% | 
10 | CC(C)(O)[C@@H]1CC[C@@](C)([C@H]2CC[C@]3(C)[C@@H]2[C@H](O)C[C@@H]2[C@@]4(C)CC[C@H](O)C(C)(C)[C@@H]4[C@@H](O[C@@H]4O[C@H](CO)[C@@H](O)[C@H](O)[C@H]4O[C@@H]4OC[C@@H](O)[C@H](O)[C@H]4O)C[C@]23C)O1 [MAJONOSIDE R2] | 109.6% | 
11 | CC(C)=CCC[C@](C)(O[C@@H]1O[C@H](CO[C@@H]2O[C@H](CO)[C@@H](O)[C@H](O)[C@H]2O)[C@@H](O)[C@H](O)[C@H]1O)[C@H]1CC[C@]2(C)[C@@H]1[C@H](O)C[C@@H]1[C@@]3(C)CC[C@H](O[C@@H]4O[C@H](CO)[C@@H](O)[C@H](O)[C@H]4O[C@@H]4O[C@H](CO)[C@@H](O)[C@H](O)[C@H]4O[C@@H]4OC[C@@H](O)[C@H](O)[C@H]4O)C(C)(C)[C@@H]3CC[C@]12C [NOTOGINSENOSIDE FA] | 147% | Activity [4]: 0.53
12 | CC(C)=CCC[C@](C)(O[C@@H]1O[C@H](CO)[C@@H](O)[C@H](O)[C@H]1O)[C@H]1CC[C@]2(C)[C@@H]1[C@H](O)C[C@@H]1[C@@]3(C)CC[C@H](O)C(C)(C)[C@@H]3[C@@H](O[C@@H]3O[C@H](CO)[C@@H](O)[C@H](O)[C@H]3O[C@@H]3OC[C@@H](O)[C@H](O)[C@H]3O)C[C@]12C [NOTOGINSENOSIDE R1] | 84.6% | 
13 | CC(=O)OC[C@H]1O[C@@H](O[C@H]2C[C@]3(C)[C@H](C[C@@H](O)[C@@H]4[C@@H]([C@]5(C)CC[C@@H](C(C)(C)O)O5)CC[C@]43C)[C@@]3(C)CC[C@H](O)C(C)(C)[C@H]23)[C@H](O[C@@H]2O[C@H](C)[C@@H](O)[C@H](O)[C@@H]2O)[C@@H](O)[C@@H]1O [VINA-GINSENOSIDE R1] | 82.2% | 
